pKi: −log10 of the molar value.
Tests used:
Mus musculus [1] = assay: Inhibition of mescaline effects in mice following p.o. administration.; type: functional; settings: po
Method in brief: (§1)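 In mice, antagonism of mescaline-induced effects was tested after oral administration. Potency is an ED50 in mg/kg, calculated as free base weight.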

Mus musculus [2] = assay: Antimescaline activity in the mouse (administered po); type: functional; method in brief: as §1
Mus musculus [3] = assay: Ability to block the aggressive behavior caused by prolonged isolation in mouse (administered po); type: functional
Method in brief: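 Mice were made aggressive by prolonged isolation. The compound was given orally, and blockade of the aggressive behavior was scored. ED50 is in mg/kg, expressed as free base weight.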

Rattus norvegicus [4] = assay: In vivo antagonism of compound determined by the ability to inhibit 5-HTP-induced head twitch in rat (administered po); type: functional
Method in brief: (§2)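 In rats, head twitches were induced with 5-hydroxytryptophan as an in vivo read-out of 5HT2 antagonism. The compound was dosed po, and inhibition of twitching gave an ED50 (mg/kg, free base weight).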

Mus musculus [5] = species: Mus musculus; assay: Ability to block the aggressive behavior caused by prolonged isolation in mouse; type: functional
Method in brief: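 Mice made aggressive by prolonged isolation; compounds dosed orally (po); blocking of aggressive behaviour scored and ED50 derived in mg/kg, expressed as free base weight; values averaged from three measurements, some single measurements.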

Rattus norvegicus [6] = assay: In vivo activity of 5-HTP-induced head twitch in rat as a measure of 5-HT2 antagonism; type: functional; method in brief: as §2
Rattus norvegicus [7] = assay: In vivo 5-HT2 antagonism of 5-HTP-induced head twitch in rat; type: functional
Method in brief: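 Rats given 5-hydroxytryptophan (5HTP) to induce head twitches, a read-out of in vivo 5HT2 antagonism; compounds given orally (po); ED50 in mg/kg as free base weight; values averaged from three measurements, some single measurements.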

[8] = target: Sigma non-opioid intracellular receptor 1 (Cavia porcellus) (UniProt Q60492); assay: Binding affinity for sigma receptor of guinea pig whole brain using [3H]-SKF- 100047 radioligand
Sigma non-opioid intracellular receptor 1 (Cavia porcellus), sequence (Q60492 whole entry, looked up): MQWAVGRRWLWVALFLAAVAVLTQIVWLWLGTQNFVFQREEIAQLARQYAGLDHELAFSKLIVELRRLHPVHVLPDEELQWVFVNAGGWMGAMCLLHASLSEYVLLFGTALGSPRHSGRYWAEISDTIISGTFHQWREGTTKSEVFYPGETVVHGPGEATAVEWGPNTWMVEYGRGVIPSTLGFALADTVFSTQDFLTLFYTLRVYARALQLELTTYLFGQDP

Structure (SMILES)	ED50 (Mus musculus [1]) [mg/kg]	ED50 (Mus musculus [2]) [mg/kg]	also measured
O=C(O)/C=C/C(=O)O.O=C1c2c(F)cc(F)cc2CCC12CCN(CCc1ccccc1)CC2	> 10		
O=C1c2ccc(F)cc2CCC1C1CCN(Cc2ccccc2)CC1 (configuration not stated)	> 10		
OC1CCc2ccccc2C12CCN(CCc1ccccc1)CC2 (configuration not stated)	> 30		
O=C1c2ccc(Cl)cc2CCC12CCN(CCc1ccccc1)CC2	10		
O=C(O)CC(O)C(=O)O.O=C1c2ccccc2CCC12CCN(Cc1ccc(C(F)(F)F)cc1)CC2		> 10	
O=C(O)CC(O)C(=O)O.O=C1c2ccccc2CCC12CCN(Cc1ccc3ccccc3c1)CC2	> 10		
Cc1ccc(CN2CCC(C3CCc4ccccc4C3=O)CC2)cc1.O (configuration not stated)	> 10		
CC(C)(C)c1ccc(CN2CCC(C3CCc4ccccc4C3=O)CC2)cc1 (configuration not stated)		> 10	
c1ccc(CN2CCC3(CCCc4ccccc43)CC2)cc1		> 30	ED50 (Mus musculus [3]): > 30 mg/kg; ED50 (Rattus norvegicus [4]): > 30 mg/kg
COc1ccc2c(c1)CCC(C1CCN(CCc3ccccc3)CC1)C2=O (configuration not stated)	6.5		
O=C1CCc2ccccc2C12CCN(CCc1ccccc1)CC2	> 30		
O=C1c2ccc(F)cc2CCC1C1CCN(CCc2ccccc2)CC1 (configuration not stated)		1.9	
Br.O=C1c2ccccc2CCC1C1CCN(CCc2ccccc2)CC1 (configuration not stated)		6.4	
Br.CC(C1CC1)N1CCC(C2CCc3ccccc3C2=O)CC1 (configuration not stated)		> 30	
CC(C)(C)c1ccc(CN2CCC3(CCc4ccccc4C3=O)CC2)cc1.Cl	> 10		
COc1ccc(CN2CCC3(CCc4ccccc4C3=O)CC2)cc1.Cl		> 10	

Structure (SMILES)	ED50 (Mus musculus [1]) [mg/kg]	ED50 (Mus musculus [2]) [mg/kg]	also measured
Cl.OC1c2ccccc2CCC12CCN(CCc1ccccc1)CC2 (configuration not stated)	0.064		ED50 (Mus musculus [5]): 10 mg/kg; ED50 (Rattus norvegicus [6]): 0.07 mg/kg
CN1CCC2(CCc3ccccc3C2=O)CC1.Cl	> 10		
Br.O=C1c2ccccc2CCC1C1CCN(CC2CC2)CC1 (configuration not stated)	> 10		
Br.O=C(CC1CCN(CC2CC2)CC1)c1ccc(F)cc1		0.35	ED50 (Rattus norvegicus [7]): 1.8 mg/kg; pKi [8]: 8.00; ED50 (Mus musculus [5]): 1.9 mg/kg
Cl.O=C1c2cccc(F)c2CCC1C1CCN(CCc2ccccc2)CC1 (configuration not stated)	6.8		
Cl.O=C1c2ccccc2CCC12CCN(Cc1ccc([N+](=O)[O-])cc1)CC2	> 10		
Cl.O=C1c2ccccc2CCC1C1CCN(Cc2ccccc2)CC1 (configuration not stated)	4.5		
Cl.O=C1c2ccc(Cl)cc2CCC1C1CCN(CCc2ccccc2)CC1 (configuration not stated)	5.4		
Cl.O=C1c2ccccc2CCC12CCN(Cc1ccc(F)cc1)CC2		> 10	
Cl.O=C1c2ccccc2CCC1C1CCN(Cc2ccc(F)cc2)CC1 (configuration not stated)		10	
Cl.O=C1c2ccccc2CCC1C1CCN(Cc2ccc(C(F)(F)F)cc2)CC1 (configuration not stated)		> 10	
Cl.O=C(CCCN1CCC2(CCc3ccccc3C2=O)CC1)c1ccc(F)cc1	0.65		
Cl.O=C1c2ccccc2CCC12CCN(CC1CCCCC1)CC2	> 10		
Cl.O=C1c2ccccc2CCC12CCN(CCc1ccccc1)CC2	10		ED50 (Rattus norvegicus [7]): 10 mg/kg; ED50 (Mus musculus [5]): 30 mg/kg
Cl.O=C1c2ccccc2CCC12CCN(Cc1ccccc1)CC2	> 10		
C[C@@H]1CN(CCCn2c3ccccc3c3ccccc32)C[C@H](C)N1 [RIMCAZOLE]		22	ED50 (Mus musculus [5]): 48 mg/kg
